# MrgX1 PAM = human MrgX1 positive allosteric modulation, primary screen | Q96LB2 | MrgX1-HEK293, Fluo-4 calcium flux, FDSS; stronger effect = higher value | B-score at 10 µM | 310,000 compounds, 0.63% hits | AID 588675;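 active means plate-corrected calcium response at least 3 library SD above typical, normal starting fluorescence, not activating the receptor alone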;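 further: compound read alongside a low EC10 to EC30 dose of BAM8-22 agonist; peak minus trough fluorescence over baseline measured at the second addition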
# MrgX1 antagonist = blocks BAM8-22 activation of human MrgX1 receptor. Q96LB2. MRGX1-HEK293 calcium flux, Fluo-4, BAM8-22 antagonism; stronger effect = lower value. B-score at 10 µM. 310,000 compounds, 1.3% hits;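 active means calcium-response B-score plate-corrected more than 3 library SD below zero, starting fluorescence within 5 deviations, no agonist response on first addition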;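 further: peak minus trough fluorescence over baseline after final BAM8-22 challenge near maximal dose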
# RGS4 pot = RGS4 potentiation or activation; HEK293 M3R/inducible RGS4, carbachol calcium flux Fluo4; stronger effect = lower value; B-score at 10 µM; 310,000 compounds, 0.92% hits; AID 463111;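 active means B-score of the integrated calcium signal more than 4 SD below the library mean, with starting fluorescence not abnormally high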;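 further: negative B-score means reduced calcium response which marks RGS4 activation or potentiation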
#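 Detection: kinetic calcium fluorescence imaging with Fluo4-AM dye, 2 µM / Material: HEK293 cells with stable M3R and inducible RGS4 / Schedule: recording 10 s baseline at 1 Hz, 100 s post-agonist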
# MrgX1 ag = agonists of human MrgX1 receptor. AID 588627. B-score at 10 µM. MrgX1-HEK293 cells, Fluo-4 calcium fluorescence, agonist mode; stronger effect = higher value. 310,000 compounds, 0.44% hits. Q96LB2;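 active means calcium response B-score plate-corrected fluorescence ratio at least 3 library SD, with starting fluorescence B-score inside 5 SD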
#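 Material: MrgX1-expressing HEK293 cells / Dosing: compound as first of three additions / Incubation: overnight seeding, then 1 h dark dye loading / Signal: Fluo-4 NW calcium fluorescence / Evaluation: B-scored fluorescence response ratio / Benchmarks: positive and negative control wells on each plate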
# RGS4 block = inhibitors of human RGS4; HEK293 M3R/RGS4 inducible, Fluo-4 calcium flux; stronger effect = higher value; triggered by carbachol at its EC20; B-score at 10 µM; 310,000 compounds, 0.45% hits; P49798;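 active means B-score, a plate-corrected calcium signal, over three deviations above library mean, with baseline fluorescence within five deviations of library mean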;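 further: RGS4 expression induced by doxycycline in cells with stable M3 receptor; B-score is computed from the integrated fluorescence ratio over baseline after carbachol; higher B-score means a larger calcium signal and so more RGS4 inhibition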
# Target sequence (P49798 whole entry, looked up): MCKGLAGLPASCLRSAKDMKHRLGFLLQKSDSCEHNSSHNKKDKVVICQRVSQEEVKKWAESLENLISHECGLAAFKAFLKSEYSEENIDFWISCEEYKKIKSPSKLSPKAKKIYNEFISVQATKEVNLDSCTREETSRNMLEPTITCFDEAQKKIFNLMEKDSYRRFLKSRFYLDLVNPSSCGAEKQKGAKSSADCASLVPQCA
# RGS4 inh valid = validation of RGS4 inhibitors; shares compounds with RGS4 block; HEK293 M3R/RGS4, carbachol calcium Fluo-4 fluorescence; carbachol added at its EC20; 0 = buffer wells, 100 = carbachol control; calcium response, % at 10 µM; 1,700 compounds, 65% hits; AID 492999;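 active means duplicate-averaged calcium response above the buffer-only control mean plus 5 SD of those controls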;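 further: integrated fluorescence ratio F max minus min over baseline F0; higher response in RGS4-induced cells means RGS4 inhibition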
# RGS4 uninduced = non-induced cell nonspecific activity of RGS4 inhibitors; shares compounds with RGS4 block; HEK293 M3R non-induced, carbachol calcium Fluo-4; submaximal (EC20) carbachol stimulus; buffer wells 0%, carbachol control wells 100%; activity (percent), % at 10 µM; 1,900 compounds, 20% hits; AID 493000; call rule not given here;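 further: RGS4 induction absent so cells express M3R without RGS4; higher means more calcium signal and flags a non-specific hit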
# RGS4 inh ctr2 = second RGS4 inhibitor counter-screen in uninduced cells lacking carbachol; shares compounds with RGS4 block; calcium response (agonist-mode artifact), % at 10 µM; HEK293 M3R/RGS4 non-induced, Fluo-4 calcium, no carbachol; normalised: buffer wells 0%, carbachol wells 100%; 1,900 compounds, 22% hits; AID 493001;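 active means duplicate-averaged calcium rise in uninduced cells above buffer wells' mean plus 5 SD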
# * hit, by the source's call; i = inactive; . = no result shown. Compounds with a hit are over-represented: about 3.5% of the library has one in this group of screens.
SMILES,MrgX1 PAM,MrgX1 antagonist,RGS4 pot,MrgX1 ag,RGS4 block,RGS4 inh valid,RGS4 uninduced,RGS4 inh ctr2
CCOC(=O)c1ccccc1NC(=O)c1cn(-c2ccc(C)c(C)c2)c(=O)c2ccccc12,i,i,i,i,i,.,.,.
O=C(O)c1ccc(-c2noc(-c3ccc(F)cc3)n2)cc1,i,i,i,i,i,.,.,.
COc1ccc(/C=C2/SC(=S)N(Cc3ccccc3)C2=O)cc1O,i,i,i,i,5*,24%*,i,20%*
COC(=O)Nc1cccn(Cc2c(Cl)cccc2Cl)c1=O,i,i,i,i,8.4*,6.5%*,i,i
COc1cccc(OC)c1OCCCCN1CCC(Cc2ccccc2)CC1,i,i,i,i,i,.,.,.
CC(C(=O)Nc1ccccc1C(=O)O)n1c(C(F)(F)F)nc2ccccc21 (configuration not stated),i,i,i,i,i,.,.,.
CC1CCN(C(=O)COC(=O)CSc2ccc(C(N)=O)cc2[N+](=O)[O-])CC1,i,i,i,i,i,.,.,.
O=C(O)COc1ccc(/C=C/C(=O)c2ccc3ccccc3c2)cc1,i,i,i,i,4.8*,i,i,i
CC(NCC(O)COC1CCC(C(C)(C)C)CC1)c1ccccc1 (configuration not stated),i,i,i,i,10*,5.0%*,i,i
O=C(NCCS(=O)(=O)N1CCN(c2ccccc2)CC1)C1CCCC1,i,i,i,i,i,.,.,.
CCOC(=O)/C=C/C(=O)Nc1ccc(S(=O)(=O)Nc2nccs2)cc1,i,i,i,i,5*,23%*,i,i
C=CCOc1ccc2c(c1)C(=NO)c1cc(OCC=C)ccc1-2,i,i,i,i,5.6*,9.5%*,i,i
Cc1c(C=O)c2ccccn2c1C(=O)c1ccccc1,i,i,i,i,i,.,.,.
COC(=O)c1ccc(N2NC(=O)/C(=C/c3cc(OC)c(OC)c(OC)c3)C2=O)cc1,i,i,i,i,4.9*,14%*,i,i
Cc1ccccc1-c1nc(CS(=O)CC(=O)NCc2ccccc2)c(C)o1 (configuration not stated),i,i,i,i,i,.,.,.
CC(=O)N1CCN(C(=O)c2ccc(OC3CCN(CCc4ccccc4)CC3)cc2)CC1,i,i,i,i,i,.,.,.
CC1C(=O)N2CCCc3cc(NC(=O)C(=O)NCc4ccccn4)cc1c32 (configuration not stated),i,i,i,i,i,.,.,.
COC(=O)c1cc(=O)n(-c2ccccc2)c(=Nc2ccccc2)s1,i,i,i,i,8.1*,19%*,i,i
COc1ccc(/C=C2/SC(=O)N(CCNC(=O)C3COc4ccccc4O3)C2=O)cc1 (configuration not stated),i,i,i,i,i,.,.,.
CCOc1ccccc1NC(=O)Nn1cnnc1,i,i,i,i,i,.,.,.
CCCCOc1ccc(/C=c2\sc3ncnn3c2=O)cc1,i,i,i,i,i,i,i,i
Cc1cccc(C(=O)N[C@H](C(=O)Nc2nc(C)cs2)C(C)C)c1,i,i,i,i,i,.,.,.
O=C(CC1C(=O)NCCN1C(=O)Nc1ccc(Cl)cc1)Nc1ccc(F)cc1 (configuration not stated),i,i,i,i,5.6*,23%*,37%*,12%*
Cc1ccc(NC2=NC(c3ccc(F)cc3)n3c(nc(C)cc3=O)N2)c(C)c1 (configuration not stated),i,i,i,i,i,.,.,.
